Tests used:
[1] = in whole blood; cited from earlier work
[2] = biological target: T1, glypican-1 binding to Slit protein (Homo sapiens, UniProt O94813, DEL1116-1124); assay: ELISA of glypican-1–Fc binding to immobilised human full-length Slit-2
T1 sequence (O94813 with tags, fused parts or gaps DEL1116-1124): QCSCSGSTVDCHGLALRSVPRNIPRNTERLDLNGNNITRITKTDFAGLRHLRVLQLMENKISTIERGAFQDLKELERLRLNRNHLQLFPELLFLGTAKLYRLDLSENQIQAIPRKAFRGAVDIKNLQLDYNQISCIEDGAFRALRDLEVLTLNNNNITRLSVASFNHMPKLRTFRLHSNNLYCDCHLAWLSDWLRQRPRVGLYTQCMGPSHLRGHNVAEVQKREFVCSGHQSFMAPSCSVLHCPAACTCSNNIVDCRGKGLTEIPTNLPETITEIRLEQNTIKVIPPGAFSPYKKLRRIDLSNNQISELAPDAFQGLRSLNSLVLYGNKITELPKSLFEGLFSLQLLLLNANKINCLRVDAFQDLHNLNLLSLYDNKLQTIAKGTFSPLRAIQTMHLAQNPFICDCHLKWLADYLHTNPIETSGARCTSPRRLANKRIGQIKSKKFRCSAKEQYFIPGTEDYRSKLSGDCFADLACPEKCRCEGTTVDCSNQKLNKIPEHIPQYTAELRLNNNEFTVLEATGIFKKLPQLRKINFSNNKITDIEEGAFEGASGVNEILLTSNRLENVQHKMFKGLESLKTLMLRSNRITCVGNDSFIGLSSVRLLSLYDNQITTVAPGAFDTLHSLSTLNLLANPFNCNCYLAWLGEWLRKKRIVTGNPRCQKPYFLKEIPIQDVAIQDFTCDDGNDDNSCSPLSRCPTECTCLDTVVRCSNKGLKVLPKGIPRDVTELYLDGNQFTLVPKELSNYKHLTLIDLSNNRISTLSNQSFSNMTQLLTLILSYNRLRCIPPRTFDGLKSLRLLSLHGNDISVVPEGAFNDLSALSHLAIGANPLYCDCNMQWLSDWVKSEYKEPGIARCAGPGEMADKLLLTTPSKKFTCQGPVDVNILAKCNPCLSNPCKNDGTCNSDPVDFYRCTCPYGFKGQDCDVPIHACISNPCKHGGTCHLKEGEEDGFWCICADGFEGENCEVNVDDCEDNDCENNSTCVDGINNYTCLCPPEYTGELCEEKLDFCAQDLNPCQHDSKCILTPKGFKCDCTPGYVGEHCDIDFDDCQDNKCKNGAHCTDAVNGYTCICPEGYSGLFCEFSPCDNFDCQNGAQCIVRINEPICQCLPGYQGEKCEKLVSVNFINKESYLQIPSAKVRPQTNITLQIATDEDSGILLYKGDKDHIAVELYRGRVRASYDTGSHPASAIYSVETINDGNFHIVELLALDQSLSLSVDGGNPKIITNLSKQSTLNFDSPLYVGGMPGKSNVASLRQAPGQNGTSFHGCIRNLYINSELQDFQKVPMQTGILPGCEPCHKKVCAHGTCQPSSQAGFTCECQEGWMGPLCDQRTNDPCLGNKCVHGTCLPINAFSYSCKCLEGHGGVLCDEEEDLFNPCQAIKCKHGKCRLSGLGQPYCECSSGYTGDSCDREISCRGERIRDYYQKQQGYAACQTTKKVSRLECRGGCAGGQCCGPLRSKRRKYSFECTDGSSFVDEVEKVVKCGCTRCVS
How it was run: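 Wells coated overnight with His-tagged uncleavable full-length human Slit-2 (HEK293-expressed, Ni-agarose purified), 5 μg/well in PBS; blocked 2 h with 10% FBS/TBST. Glycanated glypican-1–Fc (HEK293, DEAE then protein A) added at 1 μg/mL in PBS, 18 h, room temperature. Detection: biotinylated anti-human Fc, HRP-streptavidin, o-phenylenediamine, 450 nm. Non-specific binding from BSA-coated wells; bound amount read from glypican-1–Fc standard curve; replicates.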

## O=S(=O)(O)c1cc2c(O)c(c1)Cc1cc(S(=O)(=O)O)cc(c1O)Cc1cc(S(=O)(=O)O)cc(c1O)Cc1cc(S(=O)(=O)O)cc(c1O)Cc1cc(S(=O)(=O)O)cc(c1O)Cc1cc(S(=O)(=O)O)cc(c1O)Cc1cc(S(=O)(=O)O)cc(c1O)Cc1cc(S(=O)(=O)O)cc(c1O)C2 [GL-522-Y-1, cyclic octaphenol-octasulphonic acid]
[1]
  anticoagulant activity: no significant anticoagulant activity
[2]; at 5 μmol/L
  inhibition of glypican binding to Slit: 61%
[2]; at 50 μmol/L
  inhibition of glypican binding to Slit: 67%

## CO[C@H]1O[C@H](COS(=O)(=O)O)[C@@H](O[C@@H]2O[C@@H](C(=O)O)[C@@H](O[C@H]3O[C@H](COS(=O)(=O)O)[C@@H](O[C@@H]4O[C@H](C(=O)O)[C@@H](O[C@H]5O[C@H](COS(=O)(=O)O)[C@@H](O)[C@H](O)[C@H]5NS(=O)(=O)O)[C@H](O)[C@H]4O)[C@H](OS(=O)(=O)O)[C@H]3NS(=O)(=O)O)[C@H](O)[C@H]2OS(=O)(=O)O)[C@H](O)[C@H]1NS(=O)(=O)O [fondaparinux]
[2]; at concentrations up to 50 μmol/L
  inhibition of glypican–Slit binding (in words): completely inactive

## Cc1ccc(C(=O)Nc2ccc(S(=O)(=O)O)c3cc(S(=O)(=O)O)cc(S(=O)(=O)O)c23)cc1NC(=O)c1cccc(NC(=O)Nc2cccc(C(=O)Nc3cc(C(=O)Nc4ccc(S(=O)(=O)O)c5cc(S(=O)(=O)O)cc(S(=O)(=O)O)c45)ccc3C)c2)c1 [suramin]
[2]; read-out: inhibition of glypican binding to Slit
  inhibition at 5 µM: 53%

Reference: publication PMC4576835 (Clinical and experimental pharmacology & physiology, 2009)
